Test [1] concerns the target T1, Vitamin D3 receptor (Rattus norvegicus) (UniProt P13053).
T1 sequence (whole entry): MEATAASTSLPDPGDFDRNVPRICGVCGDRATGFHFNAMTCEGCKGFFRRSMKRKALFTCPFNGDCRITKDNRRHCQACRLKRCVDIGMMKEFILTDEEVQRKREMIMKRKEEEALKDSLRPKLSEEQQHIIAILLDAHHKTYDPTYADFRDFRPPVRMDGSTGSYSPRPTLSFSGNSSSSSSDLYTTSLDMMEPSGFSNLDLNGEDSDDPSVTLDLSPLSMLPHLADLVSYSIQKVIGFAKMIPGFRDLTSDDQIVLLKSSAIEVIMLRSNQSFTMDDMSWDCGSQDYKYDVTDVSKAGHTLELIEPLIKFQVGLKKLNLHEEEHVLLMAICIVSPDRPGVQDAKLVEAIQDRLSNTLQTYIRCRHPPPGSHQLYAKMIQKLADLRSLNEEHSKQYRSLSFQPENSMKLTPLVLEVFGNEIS
In words: Ratio of 1alpha,25-(OH)2D3 Ki to compound Ki for full-length recombinant rat vitamin D receptor after 30 mins by liquid scintillation counting. The procedure, abridged: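 Competitive binding to VDR was run against radiolabeled 1α,25-(OH)₂D₃ at 1 nM. […] Duplicate determinations were made on two separate occasions. Each value is the mean of the 1α,25-(OH)₂D₃ Ki divided by the analogue Ki.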

The next test concerns HL-60. The test can be described thus: Ratio of 1alpha,25-(OH)2D3 ED50 to compound ED50 for induction of human HL60 cell differentiation by nitro blue tetrazolium reduction assay. Format: functional. The procedure, abridged: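 HL-60 promyelocytes were scored for maturation to monocytes as the percentage of cells reducing nitro blue tetrazolium. ED₅₀, the concentration giving 50% maturation, was taken from dose−response curves. The experiment was run in duplicate twice. Each value is the mean of the 1α,25-(OH)₂D₃ ED₅₀ divided by the analogue ED₅₀.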

For test [2], the target named is T1, Vitamin D3 receptor (Rattus norvegicus). The test can be described thus: Ratio of 1alpha,25-(OH)2D3 ED50 to compound ED50 for VDR-mediated 24-hydroxylase gene expression in rat ROS 17/2.8 cells after 16 hrs by luciferase reporter assay. Format: cell-based. The method in brief: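 Rat osteosarcoma cells stably transfected with a 24-hydroxylase gene reporter plasmid were used as a transcription assay. ED₅₀ is the concentration raising luciferase activity by 50%, taken from dose−response curves. Each value is the ratio of the 1α,25-(OH)₂D₃ ED₅₀ to the analogue ED₅₀.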
In general terms: Reporter assays use an easily measured gene product as a stand-in for the process of interest.

Test [3] deals with Rattus norvegicus. In words: Effect on bone calcium mobilization in weanling Sprague-Dawley rat assessed as serum calcium level at 87 pmol/day, ip administered as 4 consecutive daily doses measured 24 hrs after last dose (reference value: 4.2 to 4.9 mg/dL). Format: functional.
Test [4] relates to Rattus norvegicus. The test can be described thus: Effect on bone calcium mobilization in weanling Sprague-Dawley rat assessed as serum calcium level at 780 pmol/day, ip administered as 4 consecutive daily doses measured 24 hrs after last dose (reference value: 4.2 to 4.9 mg/dL). Format: functional.
Test [5] concerns Rattus norvegicus. The test can be described thus: Effect on bone calcium mobilization in weanling Sprague-Dawley rat assessed as serum calcium level at 7020 pmol/day, ip administered as 4 consecutive daily doses measured 24 hrs after last dose (reference value: 4.2 to 4.9 mg/dL). Format: functional.
Test [6] concerns Rattus norvegicus. The test can be described thus: Effect on bone calcium mobilization in weanling Sprague-Dawley rat assessed as serum calcium level at 35100 pmol/day, ip administered as 4 consecutive daily doses measured 24 hrs after last dose (reference value: 4.2 to 4.9 mg/dL). Format: functional.
Test [7] relates to Rattus norvegicus. In words: Effect on intestinal calcium transport in weanling Sprague-Dawley rat assessed as increase in ratio of serosal to mucosal calcium level at 780 pmol/day, ip administered as 4 consecutive daily doses measured 24 hrs after last dose. Format: functional.
The test system of test [8] is Rattus norvegicus. In words: Effect on intestinal calcium transport in weanling Sprague-Dawley rat assessed as increase in ratio of serosal to mucosal calcium level at 87 pmol/day, ip administered as 4 consecutive daily doses measured 24 hrs after last dose. Format: functional.
For test [9], the system named is Rattus norvegicus. The test can be described thus: Effect on intestinal calcium transport in weanling Sprague-Dawley rat assessed as increase in ratio of serosal to mucosal calcium level at 7020 pmol/day, ip administered as 4 consecutive daily doses measured 24 hrs after last dose. Format: functional.
Test [10] relates to Rattus norvegicus. In words: Effect on intestinal calcium transport in weanling Sprague-Dawley rat assessed as increase in ratio of serosal to mucosal calcium level at 35100 pmol/day, ip administered as 4 consecutive daily doses measured 24 hrs after last dose. Format: functional.
The subject of test [11] is Rattus norvegicus. The test can be described thus: Effect on bone calcium mobilization in weanling Sprague-Dawley rat assessed as serum calcium level at 32 pmol/day, ip administered as 4 consecutive daily doses measured 24 hrs after last dose (reference value: 4.2 to 4.9 mg/dL). Format: functional.
Test [12] relates to Rattus norvegicus. In words: Effect on intestinal calcium transport in weanling Sprague-Dawley rat assessed as increase in ratio of serosal to mucosal calcium level at 32 pmol/day, ip administered as 4 consecutive daily doses measured 24 hrs after last dose. Format: functional.

As for `C=C1CC/C(=C/C=C2\CCC[C@]3(C)[C@@H]([C@H](C)CCCC(C)(C)O)CC[C@@H]23)C(=C)[C@H]1O`, the Ratio Ki in [1] came to 0.25. In addition, the “Ratio ED50” value turned out to be 2 in the test on HL-60 and 1 in test [2]. The Activity in the test on Rattus norvegicus [3] was 4.5 mg/dL; with Rattus norvegicus [4], 5.9 mg/dL; in the test with Rattus norvegicus [5], 8.8 mg/dL; in the test on Rattus norvegicus [6] it was 8.2 mg/dL. Besides, the Ratio is 11.8 in the test on Rattus norvegicus [7], 8.5 in the test with Rattus norvegicus [8], 9.8 with Rattus norvegicus [9] and 11.3 with Rattus norvegicus [10].
For the compound `C=C1CC/C(=C\C=C2/CCC[C@]3(C)[C@@H]([C@@H](C)CCCC(C)(C)O)CC[C@@H]23)C[C@H]1O`, the Ratio Ki in test [1] came out at 0.1. The “Ratio ED50” value (in the test with HL-60; in [2]) was 0.07 in each case.
With `C=C1/C(=C\C=C2/CCC[C@]3(C)[C@@H]([C@H](C)CCCC(C)(C)O)CC[C@@H]23)C[C@@H](O)C[C@@H]1O` [CALCITRIOL], the figures for the Activity with Rattus norvegicus [3] and in the test on Rattus norvegicus [4] were 5 mg/dL and 7.5 mg/dL, respectively.
As for `C=C1CC/C(=C/C=C2\CCC[C@]3(C)[C@@H]([C@@H](C)CCCC(C)(C)O)CC[C@@H]23)C[C@H]1O`, the Ratio Ki in test [1] came out at 0.5. The “Ratio ED50” value was determined as 2.5 with HL-60 and 2 in test [2].
`C=C1CC(=C)[C@H](O)C/C1=C/C=C1\CCC[C@]2(C)[C@@H]([C@H](C)CCCC(C)(C)O)CC[C@@H]12`: in test [1], the Ratio Ki came out at 0.05. Besides, the “Ratio ED50” value in the test with HL-60 was 0.005; in test [2], 0.0005. Moreover, the Activity in the test on Rattus norvegicus [3] amounted to 4.4 mg/dL; in the test with Rattus norvegicus [4], 5.4 mg/dL; in the test with Rattus norvegicus [5] it was 8.2 mg/dL. Also, the Ratio in the test with Rattus norvegicus [7] was found to be 9.4; in the test with Rattus norvegicus [8], 5.7; with Rattus norvegicus [9] it was 10.2; in the test on Rattus norvegicus [10] it was 9.7.
`C=C1CC/C(=C/C=C2\CCC[C@]3(C)[C@@H]([C@@H](C)CCCC(C)(C)O)CC[C@@H]23)C(=C)[C@H]1O`: in test [1], the Ratio Ki is 0.33. The “Ratio ED50” value with HL-60 amounted to 4; in test [2], 1. For the same compound, the values for the Activity in the test with Rattus norvegicus [3], with Rattus norvegicus [4] and in the test on Rattus norvegicus [11] were 4.9 mg/dL, 9.7 mg/dL and 4.8 mg/dL, respectively. In addition, the Ratio in the test on Rattus norvegicus [7] is reported as 12.6; with Rattus norvegicus [8], 10.2; in the test with Rattus norvegicus [12], 7.9.
As to `C=C1CC(=C)[C@H](O)C/C1=C/C=C1\CCC[C@]2(C)[C@@H]([C@@H](C)CCCC(C)(C)O)CC[C@@H]12`, the Ratio Ki in test [1] was found to be 0.33. Besides, the “Ratio ED50” value with HL-60 was 0.22; in test [2], 0.2. Besides, the figures for the Activity in the test with Rattus norvegicus [3], in the test on Rattus norvegicus [4] and in the test with Rattus norvegicus [11] were 4.8 mg/dL, 7.5 mg/dL and 4.3 mg/dL, respectively. The Ratio turned out to be 14.3 with Rattus norvegicus [7], 9.8 in the test with Rattus norvegicus [8] and 9 with Rattus norvegicus [12].
Take `C=C1[C@H](O)CC(=C/C=C2\CCC[C@]3(C)[C@@H]([C@@H](C)CCCC(C)(C)O)CC[C@@H]23)C[C@H]1O` [DP001]: the Ratio Ki in test [1] is 1. Besides, the “Ratio ED50” value in the test with HL-60 came out at 25; in test [2] it was 29.
The matching figures for `C=C1CC/C(=C\C=C2/CCC[C@]3(C)[C@@H]([C@H](C)CCCC(C)(C)O)CC[C@@H]23)C[C@H]1O`: 0.02, 0.01 and 0.001.
`C=C1CC/C(=C/C=C2\CCC[C@]3(C)[C@@H]([C@H](C)CCCC(C)(C)O)CC[C@@H]23)C[C@H]1O`: the Ratio Ki in [1] came out at 0.2. For the same compound, the figures for the “Ratio ED50” value (in the test with HL-60; in test [2]) were 2.2 and 0.7, respectively.
Take `C=C1CC[C@H](O)C/C1=C/C=C1\CCC[C@]2(C)[C@@H]([C@H](C)CCCC(C)(C)O)CC[C@@H]12` [CALCIFEDIOL ANHYDROUS]: the Ratio Ki in [1] turned out to be 0.01. Moreover, the “Ratio ED50” value (in the test on HL-60; in test [2]) was 0.001 each time.
